Activity calls are given as the source filed them. The calls are words filed in the database; no cut-off is given here.
What was measured:
HEK293 [1] = experiment: Growth inhibition of HEK293 cells harboring Wnt after 24 hrs by CellTiter-Fluor assay; type: cell-based; conditions: human, hek293, 24 h
Procedure, shortened: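 HEK293 cells stably carrying the TOPFlash reporter were plated at 2000/well in DMEM with 10% FBS and incubated overnight. Compound was added with recombinant human Wnt-3a, then incubated 24 h at 37 °C. CellTiter-Fluor reagent was added and fluorescence read after 30 min at 37 °C.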

[2] = Inhibition of Wnt3a activated Wnt/beta-catenin signaling (unknown origin) expressed in HEK293 cells harboring TCF/LEF-responsive luciferase preincubated with cells followed by Wnt3a addition and measured after 24 hrs by luciferase reporter gene assay; type: cell-based; conditions: Homo sapiens
Procedure, shortened: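 HEK293 cells stably carrying TOPFlash/GFP were plated at 2000/well in DMEM with 10% FBS and kept overnight at 37 °C. Compound was pin-transferred, then recombinant human Wnt-3a was added (200 ng/mL working stock). After 24 h at 37 °C, ONE-Glo luminescence was read after 30 min. IC50 is mean ± SE from three independent experiments.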

[3] = Oral bioavailability in mouse; type: ADME, organism-based; conditions: in vivo
HEK293 [4] = experiment: Inhibition of LiCl-activated Wnt/beta-catenin/Axin signaling (unknown origin) expressed in HEK293 cells assessed as degradation of beta-catenin by measuring decrease in beta-catenin protein expression after 24 hrs by Western blot method; type: cell-based; conditions: Homo sapiens
Procedure, shortened: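 HEK293 cells were treated with compound in the presence of lithium chloride for 24 h. Lysis buffer contained 10 mM HEPES, 100 μM EDTA, 10 mM KCl, 0.5% NP40 and inhibitors. Protein was quantified by BCA, resolved on 10% SDS-PAGE, and immunoblotted for β-catenin.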

HEK293 [5] = experiment: Growth inhibition of unstimulated HEK293 cells up to 100 uM after 72 hrs by CellTiter-Fluor assay; type: cell-based; conditions: human, hek293, 72 h
Procedure, shortened: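 Unstimulated HEK293 cells were plated at 3.5×10^5/well and grown for 24 h, then incubated with compound for 72 h. Viability was read with CellTiter-Fluor.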

Axin-1 (Homo sapiens) = Axin-1 (Homo sapiens) (UniProt O15169); experiment: Stabilization of Axin1 in human HuH7 cells assessed as decrease in lipid accumulation at 5 uM after 36 hrs by nile red staining based fluorescence microscopic method; type: cell-based
Procedure, shortened: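 Huh7 cells on collagen I-coated coverslips were treated with 5 μM compound for 36 h, then with 200 μM sodium oleate for a further 12–16 h. Cells were stained with 1 μM Nile red in HBSS for 10 min at 37 °C in the dark and imaged by fluorescence microscopy at 552/636 nm.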

Axin-1 (Homo sapiens), sequence (O15169 whole entry): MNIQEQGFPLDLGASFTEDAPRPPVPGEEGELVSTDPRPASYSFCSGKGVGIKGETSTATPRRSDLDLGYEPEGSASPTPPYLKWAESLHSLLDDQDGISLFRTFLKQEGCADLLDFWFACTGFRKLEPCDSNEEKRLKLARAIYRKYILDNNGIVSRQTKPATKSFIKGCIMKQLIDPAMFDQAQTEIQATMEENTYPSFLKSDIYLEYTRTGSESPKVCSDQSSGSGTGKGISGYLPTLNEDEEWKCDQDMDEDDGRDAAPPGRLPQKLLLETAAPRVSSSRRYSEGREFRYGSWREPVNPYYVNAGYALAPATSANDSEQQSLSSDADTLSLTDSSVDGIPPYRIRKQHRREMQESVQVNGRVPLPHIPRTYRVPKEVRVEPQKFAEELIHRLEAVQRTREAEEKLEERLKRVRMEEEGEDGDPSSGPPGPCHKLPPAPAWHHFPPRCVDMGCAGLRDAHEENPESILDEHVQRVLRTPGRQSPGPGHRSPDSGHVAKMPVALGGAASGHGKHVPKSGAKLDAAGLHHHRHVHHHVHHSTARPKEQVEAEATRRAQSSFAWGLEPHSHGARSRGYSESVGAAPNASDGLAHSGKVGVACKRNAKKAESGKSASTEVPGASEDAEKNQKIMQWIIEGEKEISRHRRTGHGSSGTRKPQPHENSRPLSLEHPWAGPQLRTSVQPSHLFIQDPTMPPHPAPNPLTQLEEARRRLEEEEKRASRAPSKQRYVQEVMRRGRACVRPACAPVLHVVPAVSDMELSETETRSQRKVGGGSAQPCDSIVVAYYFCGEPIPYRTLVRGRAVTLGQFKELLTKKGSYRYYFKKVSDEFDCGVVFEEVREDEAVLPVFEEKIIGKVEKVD

IC50 [2] [nM]	SMILES	growth inhibition (GI) (HEK293 [1])	further results
1300	Cc1ccccc1-n1nnc(C(=O)Nc2ccc3cc(CN4CCOCC4)ccc3n2)c1C	Non-Toxic	
> 10000	Cc1cccc(-n2nnc(C(=O)Nc3ccc4ccccc4n3)c2C)c1	Non-Toxic	
140	Cc1cccc(-n2nnc(C(=O)Nc3ccc4ccccc4n3)c2C)c1C	Non-Toxic	
390	Cc1c(C(=O)Nc2ccc3ccccc3n2)nnn1-c1ccccc1-c1ccccc1	Non-Toxic	
7.6	Cc1c(C(=O)Nc2ccc3ccccc3n2)nnn1-c1ccccc1Br	Non-Toxic	
34	Cc1c(C(=O)Nc2ccc3ccccc3n2)nnn1-c1ccccc1C#N	Non-Toxic	
750	Cc1cc(/C=C/c2ccc3cc(N(C)C)ccc3[n+]2C)c(C)n1-c1ccccc1 [PYRVINIUM]		bioavailability [3]: < 1%
4.7	CCc1c(C(=O)Nc2ccc3ccccc3n2)nnn1-c1ccccc1F	Non-Toxic	
> 10000	Cc1ccc(-n2nnc(C(=O)Nc3ccc4ccccc4n3)c2C)cc1	Non-Toxic	
4900	Cc1ccccc1-n1nnc(C(=O)Nc2ccc3ccccc3c2)c1C	Non-Toxic	
5500	Cc1c(C(=O)Nc2ccc3ccccc3n2)nnn1-c1cccc2ccccc12	Non-Toxic	inhibition (HEK293 [4]): inactive
1.2	Cc1c(C(=O)Nc2ccc3ccccc3n2)nnn1-c1ccccc1F	Non-Toxic	growth inhibition (GI) (HEK293 [5]): Toxic
830	Cc1ccccc1-n1nnc(C(=O)Nc2ccc3cc(Br)ccc3n2)c1C	Non-Toxic	
230	Cc1ccccc1-n1nnc(C(=O)Nc2ccc3cc(CN4CCSCC4)ccc3n2)c1C	Non-Toxic	
	Oc1nc(-c2ccc(C(F)(F)F)cc2)nc2c1CSCC2		Activity (Axin-1 (Homo sapiens)): Active
> 10000	Cc1c(C(=O)Nc2ccc3ccccc3n2)nnn1-c1ccccc1C(N)=O	Non-Toxic	
18	COc1ccccc1-n1nnc(C(=O)Nc2ccc3ccccc3n2)c1C	Non-Toxic	
25	CC(C)c1c(C(=O)Nc2ccc3ccccc3n2)nnn1-c1ccccc1F	Non-Toxic	
8800	CC(=O)c1ccccc1-n1nnc(C(=O)Nc2ccc3ccccc3n2)c1C	Non-Toxic	
270	Cc1ccc(-n2nnc(C(=O)Nc3ccc4ccccc4n3)c2C)c(C)c1	Non-Toxic	
1200	Cc1ccccc1-n1nnc(C(=O)Nc2ccc3cc(CN4CCCCC4)ccc3n2)c1C	Non-Toxic	
1900	Cc1c(C(=O)Nc2ccc3ccccc3n2)nnn1-c1ccccc1N1CCOCC1	Non-Toxic	

From ChEMBL document CHEMBL4371095, “Triazole-Based Inhibitors of the Wnt/β-Catenin Signaling Pathway Improve Glucose and Lipid Metabolisms in Diet-Induced Obese Mice” (J Med Chem, 2019)
